# Source: PubChem
# In the library only some 1.1% were active in any assay of this set; here they are far more common.
# DAGLB inh: DAGLB lipase inhibitors, primary screen, biochemical, fluorescence, HTS; hit rate 0.059% among 340,000; inhibition, % at 5.17 µM; HEK293T DAGLB membrane lysate, EnzChek fluorogenic substrate; Diacylglycerol lipase-beta (Homo sapiens), Q8NCG7; in the data active means inhibition above about 34%;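 further: 0% = enzyme with vehicle and 100% = wells lacking enzyme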
# Target sequence (Q8NCG7 whole entry, looked up): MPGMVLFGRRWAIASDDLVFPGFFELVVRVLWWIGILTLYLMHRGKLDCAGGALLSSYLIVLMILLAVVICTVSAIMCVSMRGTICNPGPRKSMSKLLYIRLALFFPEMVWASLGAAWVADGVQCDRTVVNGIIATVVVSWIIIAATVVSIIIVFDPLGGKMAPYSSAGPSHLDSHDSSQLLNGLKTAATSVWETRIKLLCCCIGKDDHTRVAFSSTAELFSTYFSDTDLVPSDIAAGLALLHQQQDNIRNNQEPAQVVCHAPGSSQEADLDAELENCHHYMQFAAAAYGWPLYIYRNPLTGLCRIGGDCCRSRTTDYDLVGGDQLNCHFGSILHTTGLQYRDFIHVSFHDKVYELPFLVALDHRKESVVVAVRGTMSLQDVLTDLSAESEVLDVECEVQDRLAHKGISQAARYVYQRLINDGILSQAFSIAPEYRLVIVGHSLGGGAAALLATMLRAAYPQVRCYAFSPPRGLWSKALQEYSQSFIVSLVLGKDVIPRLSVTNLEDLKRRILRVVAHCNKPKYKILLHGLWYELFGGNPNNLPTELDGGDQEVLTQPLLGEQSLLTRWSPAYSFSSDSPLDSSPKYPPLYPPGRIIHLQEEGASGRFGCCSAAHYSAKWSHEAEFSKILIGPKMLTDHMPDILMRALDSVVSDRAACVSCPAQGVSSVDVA
# Vif imaging: HIV Vif self-association inhibitors, primary screen, imaging, HEK293T, single point. HEK293T cells, Vif self-association by quenched fluorescence, 24 h. inhibition, % at 7.49 µM. hit rate 0.35% among 340,000. AID 602346, 2012; in the data active means inhibition above about 50%, passing the limit was not always enough
# NR2E3 ag-1: NR2E3 agonists in two-hybrid cells, primary screen, cell-based, luminescence, CHO-S, Gal4-NCOR/VP16-NR2E3; hit rate 0.35% among 360,000; Photoreceptor-specific nuclear receptor (Homo sapiens), Q9Y5X4; luciferase; AID 602229, 2012; inhibition of corepressor binding, % at 3.98 µM;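 active means inhibition above the mean of all tested compounds plus 3 SD, cut at about 70% in these data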;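 further: 0% = DMSO with NR2E3 transfected cells and 100% = cells lacking NR2E3 construct; higher means lower luciferase signal from less NR2E3 corepressor binding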
# NR2E3 ag-2: inhibitors of NR2E3-RetCOR corepressor binding, primary screen, NR2E3 agonist project, biochemical, TR-FRET, GST-NR2E3, biotin-RetCOR; 1536-well; inhibition of corepressor binding, % at 4.78 µM; hit rate 0.12% among 320,000;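 active means percent inhibition above the cutoff of mean plus 3 SD of all tested compounds, set per screening campaign, cut at about 20% in these data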;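 further: 0% = DMSO wells and 100% = biotin wells as full block of FRET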
#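 Material – GST-tagged NR2E3 plus biotinylated RetCOR corepressor · Quantity – NR2E3 fusion 1.35 nM · Times – 5 h incubation at 4 °C · Medium – pH 7.5 Tris-based buffer · Technique – TR-FRET, Eu(K)-anti-GST donor, streptavidin-D2 acceptor, ex 340, em 617/671 nm · Benchmarks – high control biotin, low control 0.6% DMSO · Format – 1536-well plates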
# MT1-MMP act inh: blockers of MT1-MMP proenzyme processing, primary screen, HT1080 RFP-PRO-GFP cells, GFP/RFP fluorescence | hit rate 0.061% among 360,000 | GFP/RFP ratio change, % at 20 µM | GFP/RFP ratio fluorescence, overnight; percent of plate control window, DMSO zero | Matrix metalloproteinase-14 (Homo sapiens), P50281;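 active means GFP/RFP ratio change of at least 30% with cell ATP level not reduced by more than half and red fluorescence within 50% of control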
#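 Test system: HT1080 cells expressing an RFP-PRO-GFP fluorescent reporter construct / Compound dosing: single-point 20 µM compound, 1% DMSO / Schedule: cells overnight before dosing, compound overnight, 37 °C, 5% CO2 / Evaluation: GFP/RFP fluorescence ratio / Control set: DMSO and RFP-L50D-GFP cell wells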
# core dimer inh: inhibitors of HCV core protein dimerization, primary screen, biochemical, TR-FRET, high-throughput; TR-FRET GST/Flag-core106 dimerization, 1536-well; hit rate 0.33% among 300,000; inhibition, % at 5 µM;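 active means inhibition above the mean of all tested compounds plus 3 SD, set per screening campaign, cut at about 45% in these data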
#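 Test system: GST/Flag-tagged HCV core106 proteins; Medium: KF-containing HEPES buffer, pH 7.45, DTT, CHAPS, BSA; Times: compound-protein-antibody incubation 4 h at 22.5 °C; Detection: TR-FRET 671 and 617 nm emission; Benchmarks: wells lacking GST-core106 and wells with excess unlabelled core106.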
# NR2E3 ag conf: NR2E3 agonist confirmation in cells, cell-based, luminescence, CHO-S two-hybrid; inhibition, % at 3.98 µM; hit rate 51% among 2,300; shares compounds with NR2E3 ag-1; CHO-S mammalian two-hybrid NR2E3-NCOR, luciferase luminescence;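 active means average inhibition above a cutoff equal to the mean inhibition of all tested compounds plus one SD, cut at about 70% in these data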;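 further: 0% = DMSO in NR2E3 cells and 100% = DMSO in cells lacking NR2E3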
# VP16 counter: GAL4-VP16 reporter modulators, confirmation, counter-screen for NR2E3 agonist project, cell-based, luminescence, CHO-S, high throughput | shares compounds with NR2E3 ag-1 | CHO-S GAL4-VP16 luciferase reporter | inhibition, % at 3.98 µM | hit rate 29% among 2,300 | AID 624379, 2012;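 active means mean inhibition above a cutoff equal to the average over all tested compounds plus one standard deviation, cut at about 70% in these data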;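 further: luciferase from a UAS reporter driven by GAL4-VP16 transactivation; 0% = DMSO with VP16-transfected cells and 100% = DMSO with cells lacking VP16; higher means less reporter light so more repression of VP16 activity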
# MT1-MMP conf: MT1-MMP activation inhibitors, hit retest, confirmation, single concentration, fluorescence, HT1080 RFP-PRO-GFP cells | GFP and RFP fluorescence ratio, overnight | AID 652235, 2013 | hit rate 10% among 200 | shares compounds with MT1-MMP act inh | inhibition, % at 20 µM;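 active means inhibition of at least 50% in the primary cell screen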
# * hit, by the source's call; . = not tested or not shown.
SMILES,DAGLB inh,Vif imaging,NR2E3 ag-1,NR2E3 ag-2,MT1-MMP act inh,core dimer inh,MT1-MMP conf,others
Cc1ccc(N2CC(C(=O)Nc3nccs3)CC2=O)cc1Cl (stereo unspecified),1,15,48,2,-1,-4,.,NR2E3 ag conf=59;VP16 counter=21
Cc1onc(-c2ccccc2)c1C(=O)Nc1cccc(S(=O)(=O)N2CCCCC2)c1,1,-11,-6,.,0,.,.,
CN1/C(=C\C=N\NC(=O)c2ccc(O)cc2)C(C)(C)c2ccccc21,6,-10,-25,4,59*,-17,37,
CN1/C(=C\C(=O)c2cncc(Br)c2)C(C)(C)c2ccccc21,-10,-5,-30,1,31*,-1,39,
Cc1cc(S(=O)(=O)N2CCOCC2)ccc1OCC(=O)N1CCCCC1,-1,19,-10,1,1,8,.,
CN(CCCS(=O)(=O)[O-])c1ccc(/C=C/c2ccc3ccccc3[n+]2C)cc1,2,7,-7,.,40*,.,17,
COc1ccc(NC(=O)c2ccc(-c3ccccc3)cc2)cc1NS(=O)(=O)c1ccc(F)cc1,-3,3,69,0,-9,30,.,NR2E3 ag conf=-5;VP16 counter=21
COc1cccc2c1OC[C@@H](CO)[C@H]2N(C)C(=O)Nc1ccc(Cl)cc1Cl,-1,-7,49,3,32*,-1,13,NR2E3 ag conf=11;VP16 counter=30
COc1ccc(NS(=O)(=O)c2ccc(O)c(NC(=O)c3ccc(S(=O)(=O)N4CCCCCC4)cc3)c2)cc1,15,-9,-14,-2,1,31,.,
Cc1csc(NC(=O)CSCC(=O)O)c1-c1nc2ccccc2s1,6,-6,50,3,-7,7,.,NR2E3 ag conf=68;VP16 counter=30
Cc1ccc(Nc2nnc(SCn3nnc4ccccc4c3=O)s2)cc1,-1,-4,-70,-1,11,13,.,
COc1ccc(OC)c(-c2nnc(SCC(=O)N3CCCC3)o2)c1,0,-4,-5,4,6,-2,.,
COCCN1CCN(C(=O)c2ccc3nc(Cc4ccc(OC)c(OC)c4)oc3c2)CC1,-1,-16,70,4,11,4,.,NR2E3 ag conf=45;VP16 counter=56
COc1ccc(C(=O)NCc2ccc3c(c2)cc(C)n3C)cc1,4,.,-34,0,31*,-3,2,
CC[C@H](C)[C@H](NC(N)=O)C(=O)NCCc1ccc(OC)cc1,-1,-3,-6,-3,-2,-1,.,
Cc1cc2ccccc2n1CCNC(=O)C1CCCCC1,0,0,-45,-3,38*,-1,2,
Cc1cc(/C=C2/SC(=S)N(c3cccc(Cl)c3)C2=O)c(C)n1-c1cccnc1,-1,.,63,1,-85,-32,.,NR2E3 ag conf=53;VP16 counter=66
CC1C(=O)N(Cc2cn(CC3CCCCC3)nn2)CCS(=O)(=O)N1Cc1ccc(-c2ccc(Cl)cc2)cc1 (stereo unspecified),-1,-2,59,.,40*,.,11,NR2E3 ag conf=32;VP16 counter=34
